# STAT1 activator = increases IFN-gamma driven STAT1 reporter signal | activation (% of control), % at 5.5 µM | NIH 3T3 STAT1-luciferase reporter, luminescence; 100% = IFN-gamma alone, no compound | AID 932 | 2.6% of 200,000 active;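 active means activation above the screen-wide mean activation plus 3 SD, cut at about 130% in these data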;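 further: raw ratio to IFN-gamma control signal so 100% means no change and 0% no light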
# KCC2 mod = modulates chloride dependent transport by human KCC2; KCC2 cells, thallium flux FluoZin-2 fluorescence; B-score of Tl+ flux slope (higher = more flux/activation; lower = inhibition) at 10 µM; AID 1456; 2.2% of 190,000 active;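 active means thallium flux slope and its plate-corrected score both differing from the plate sample mean at a set confidence after two filtering rounds, in either direction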;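 further: slope of fluorescence scaled to starting intensity during 10 to 20 s after thallium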
# Target sequence (Q9H2X9 whole entry, looked up): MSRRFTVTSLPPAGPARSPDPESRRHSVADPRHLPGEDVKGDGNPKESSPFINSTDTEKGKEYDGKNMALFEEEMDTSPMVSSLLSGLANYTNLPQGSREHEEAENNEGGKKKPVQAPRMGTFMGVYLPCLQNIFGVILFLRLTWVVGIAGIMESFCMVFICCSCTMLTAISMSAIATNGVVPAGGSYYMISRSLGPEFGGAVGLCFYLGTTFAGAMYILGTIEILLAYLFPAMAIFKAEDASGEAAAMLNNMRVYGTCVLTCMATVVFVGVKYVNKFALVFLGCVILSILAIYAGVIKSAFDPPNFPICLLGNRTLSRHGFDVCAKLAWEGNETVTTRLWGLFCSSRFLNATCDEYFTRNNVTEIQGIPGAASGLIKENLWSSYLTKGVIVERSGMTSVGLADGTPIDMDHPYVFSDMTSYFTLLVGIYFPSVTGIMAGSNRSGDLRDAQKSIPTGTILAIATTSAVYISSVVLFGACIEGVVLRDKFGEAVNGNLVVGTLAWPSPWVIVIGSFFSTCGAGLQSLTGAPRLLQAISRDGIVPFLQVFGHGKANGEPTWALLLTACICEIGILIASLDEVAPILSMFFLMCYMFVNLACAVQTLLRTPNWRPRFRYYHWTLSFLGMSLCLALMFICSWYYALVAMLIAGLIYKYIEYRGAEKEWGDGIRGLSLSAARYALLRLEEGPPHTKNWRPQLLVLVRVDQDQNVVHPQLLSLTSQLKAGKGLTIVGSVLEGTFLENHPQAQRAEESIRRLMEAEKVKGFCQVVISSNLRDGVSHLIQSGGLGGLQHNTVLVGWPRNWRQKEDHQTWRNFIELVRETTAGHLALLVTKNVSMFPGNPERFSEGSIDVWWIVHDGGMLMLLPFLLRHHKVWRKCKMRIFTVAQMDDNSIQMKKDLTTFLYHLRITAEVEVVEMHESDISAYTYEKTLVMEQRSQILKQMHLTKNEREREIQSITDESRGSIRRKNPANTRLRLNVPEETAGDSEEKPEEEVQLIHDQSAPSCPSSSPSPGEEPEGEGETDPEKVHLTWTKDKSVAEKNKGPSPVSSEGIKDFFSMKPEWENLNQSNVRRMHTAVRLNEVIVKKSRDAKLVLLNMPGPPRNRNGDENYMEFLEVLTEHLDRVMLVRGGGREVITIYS
# HSV replic up = increases HSV replication in cells. HSV replication augmentation in cells, fold increase. 0.005% of 220,000 active. maximum fold increase; in the data active means maximum fold increase above about 1.5; inconclusive means no clear call, values can overlap the other calls; tested in PC3 cells
# STAT1 inh = STAT1 signaling inhibition | 0.35% of 200,000 active | NIH 3T3 STAT1-luciferase reporter, IFN-gamma, luminescence | AID 920 | inhibition, % at 5.5 µM;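 active means inhibition above a set limit, the mean inhibition across all tested compounds plus 3 SD, cut at about 34% in these data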;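 further: 0% = IFN-gamma with DMSO and 100% = IFN-gamma with 300 µM nifuroxazide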
# STAT3 blocker = STAT3 signaling inhibition | AID 862 | U3A cells, IL-6 STAT3-luciferase reporter, luminescence; host cell line lacks STAT1 | 0.89% of 190,000 active | inhibition, % at 5.5 µM;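 active means inhibition above the mean inhibition across all screened compounds plus 3 SD, cut at about 44% in these data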;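 further: 0% = DMSO only wells and 100% = 100 µM nifuroxazide control wells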
# STAT3 activator = activators of IL-6 induced STAT3 signaling. U3A cells, IL-6 STAT3-luciferase reporter, luminescence; 100% = signal with IL-6 EC80 alone. activation (% of control), % at 5.6 µM. 0.91% of 190,000 active;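 active means activation above the screen-wide mean of compound activation plus 3 SD, cut at about 130% in these data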;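 further: 0% = background luminescence of wells with medium and substrate only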
#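 system = STAT3-luciferase reporter U3A cells | reagent = IL-6 stimulus at 33 ng/mL final | timing = 1 h compound pre-exposure, 6 h IL-6 stimulation, 37 °C | measured by = luminescence | evaluation = % activation versus median of IL-6-stimulated wells | control set = IL-6-only wells as 100% reference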
# KCC2 secondary = confirmation of human KCC2 transport modulators; shares compounds with KCC2 mod; HEK293-KCC2, thallium flux, FluoZin2 fluorescence; active compounds read high; normalised thallium flux (F/F0 slope) at 10 µM; 15% of 3,700 active; AID 1713;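 active means thallium flux slope above the same plate's solvent-only control mean plus 3 SD; inconclusive means the two replicate wells disagree; inactive means no significant difference from solvent-only control wells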
# KCC2 bumet counter = thallium flux persisting under bumetanide in KCC2 cells, counter-screen secondary assay. shares compounds with KCC2 mod. normalized thallium flux at 10 µM. HEK293-KCC2 + bumetanide/ouabain, thallium flux FluoZin2; active compounds read high. 49% of 3,700 active. AID 1714;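 active means thallium entry rate above the same plate's blocked-transporter control wells by more than 3 SD; inconclusive means the two repeat wells disagree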;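 further: raw slope of fluorescence over initial fluorescence between 10 and 20 s after thallium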
# KCC2 sec2 = confirmation of human KCC2 transport modulators; 23% of 3,700 active; HEK293-KCC2, thallium flux FluoZin2 fluorescence; actives lie on both sides; F/F0 rise rate, 10–20 s post-thallium; normalized thallium flux at 10 µM; AID 1715; shares compounds with KCC2 mod;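 active means thallium flux slope more than 3 SD above or below the plate's solvent-only control mean, mostly below; inconclusive means the two repeat wells disagreed; inactive means no significant shift from solvent-only controls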;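 further: raw slope with 0.1% DMSO as baseline and bumetanide as block control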
# HEK293 Tl flux = counter-screen for KCC2 modulators: effect in parental HEK293 cells; 46% of 3,700 active; thallium flux FluoZin2, ouabain; baseline-ratio fluorescence slope, 10–20 s after thallium; AID 1716; thallium flux rate (normalised fluorescence) at 10 µM; shares compounds with KCC2 mod;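 active means thallium flux rate significantly above the same plate's solvent-only control wells, beyond their mean plus 3 SD; inconclusive means the two replicate wells gave conflicting results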
# KCC2 retest ouab = confirmation of human KCC2 modulators with ouabain | raw Tl+ flux slope (below DMSO = inhibition, above = activation) at 10 µM | 48% of 3,700 active | HEK293-KCC2, thallium flux FluoZin2 fluorescence; bidirectional: low = inhibitor, high = activator | shares compounds with KCC2 mod;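 active means thallium flux slope beyond 3 SD from same-plate DMSO control mean in most replicates, usually higher, sometimes lower; inconclusive means repeat tests gave conflicting results; inactive means no significant difference from controls in most replicates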;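 further: slope of initial-normalized fluorescence between seconds 10 and 20 after thallium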
# HEK293 Tl flux2 = acts in parental HEK cells, second KCC2 counter-screen | shares compounds with KCC2 mod | HEK293 parental, thallium flux FluoZin-2 fluorescence slope | thallium flux slope at 10 µM | 33% of 3,700 active;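 active means thallium flux slope above the same plate's solvent-control mean plus 3 SD in both duplicate wells; inconclusive means duplicate wells that disagreed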;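 further: run without ouabain in cells lacking the KCC2 cotransporter; slope of fluorescence scaled to its starting value between 10 and 20 s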
# * = called active by the depositor; i = inactive; ? = inconclusive; . = not tested or not shown. Rows were chosen to be rich in hits. Some 5.5% of all compounds tested hit in one or more screens of this group.
SMILES,STAT1 activator,KCC2 mod,HSV replic up,STAT1 inh,STAT3 blocker,STAT3 activator,KCC2 secondary,KCC2 bumet counter,KCC2 sec2,HEK293 Tl flux,KCC2 retest ouab,HEK293 Tl flux2
O=C(/C=C/c1ccccc1)NC(=S)NNC(=O)Cc1cccs1,103,6.3*,i,-4,-5,105,0.0097,0.026*,0.031,?,?,0.012
COCC(=O)n1nc(-c2ccccc2)nc1NCc1ccc(F)cc1,106,0.24,i,-6,-2,105,.,.,.,.,.,.
O=C(/C=C/c1cn(CC(O)CN2CCCCC2)c2ccccc12)c1cccs1 (centres undefined),105,4.6*,.,-6,-12,110,0.0083,0.0059,0.024*,0.0068,0.016*,0.0084
Cc1ccc(OC/C(O)=C(\C#N)c2nc3ccccc3s2)cc1,101,-4.3*,i,1,-3,101,0.015,0.0068*,0.022*,?,0.012*,0.011
COc1ccc(NC(=O)c2ccccn2)cc1OC,124,-0.35,i,-27,-2,104,.,.,.,.,.,.
Cc1c(C(=O)OC2CCCC2)[nH]c2c1C(=O)CC(c1ccco1)C2 (centres undefined),97,0.34,i,0,-25,120,.,.,.,.,.,.
CCCCOC(=O)n1c(=O)oc2ccccc21,100,-4.3*,i,1,19,93,0.012*,0.0058,0.036,0.0071,0.021,0.011
CCOC(=O)c1c(N/N=C/c2ccncc2)n[nH]c1C,111,18*,i,-12,13,93,0.016,0.0042,0.03,?,0.016,0.0092
Cc1ccc(-n2c(COc3cccc(C)c3)n[nH]c2=S)cc1,107,5.6*,i,-10,2,101,0.0076,0.064*,0.034,0.016*,0.036*,0.021*
O=[N+]([O-])c1cnc(N2CCCCC2)c([N+](=O)[O-])c1,96,0.98,i,4,12,90,.,.,.,.,.,.
Cc1ccc(-n2cccc2/C=C2/C(=N)N3C(=NC2=O)SN=C3S(C)(=O)=O)cc1Cl,92,-2.2,?,9,11,87,.,.,.,.,.,.
C=CCOc1c(Br)cc(/C=N/Nc2ccc(C(=O)O)cc2)cc1OCC,124,-5.7*,i,-27,8,96,0.0059,0.0058*,0.028,0.0079,0.017,0.01
CN(Cc1ccccc1)C(=O)COC(=O)c1cc(NS(=O)(=O)c2cccs2)ccc1O,82,-3.5*,i,18,17,92,0.018,0.0046,0.022*,0.0066,0.014,0.01
N=C1S/C(=C\c2ccco2)C(=O)N1c1nccs1,124,19*,i,-29,-3,104,0.028*,0.075*,?,0.028*,0.049*,0.015*
COc1ccc(NC(=O)c2cccnc2N2CCCC2)cc1,102,.,i,-2,4,102,?,0.005,0.031,0.008,0.019,0.011
COc1cc(SC)ccc1C(=O)Nc1ccc(Br)cn1,.,0.33,i,.,.,.,.,.,.,.,.,.
N#Cc1cc2c(nc1SCC(O)CS(=O)(=O)Cc1ccccc1)CCCC2 (centres undefined),92,-2.9*,i,14,13,92,?,0.0053,0.032,0.0072,?,0.01
Cc1cccc2c(-c3ccccc3)cc(=O)[nH]c12,106,-0.76,i,-5,15,90,.,.,.,.,.,.
CCOC(=O)C(NS(=O)(=O)c1ccccc1)(C(F)(F)F)P(=O)(OCC(C)C)OCC(C)C (centres undefined),90,0.23,i,10,7,93,.,.,.,.,.,.
Cn1cnnc1SC(C(=O)Nc1cccc(C(F)(F)F)c1)c1ccccc1 (centres undefined),98,.,i,5,-4,103,.,.,.,.,.,.
COC(=O)CSc1nc(C)cc(N2CCOCC2)n1,102,.,i,-4,2,102,.,.,.,.,.,.
CCC1=NN2C(=N)/C(=C\c3cccn3-c3ccc(C)cc3C)C(=O)N=C2S1,94,8.6*,i,8,-10,113,0.011,0.055*,0.035,0.02*,0.04*,?
Cc1ccc(C)c(S(=O)(=O)NC(CC(C)C)C(=O)O)c1 (centres undefined),91,5.6*,.,9,11,95,0.019,?,0.031,0.0073,0.014,0.01
CCOC(=O)c1ccc(CNC(=O)CCC(=O)O)cc1,100,.,i,-5,-10,108,0.01,0.0051,0.034,0.007,0.022,0.01
CCOC(=O)c1c(COc2ccccc2)oc2ccc(O)cc12,94,.,i,6,20,87,.,.,.,.,.,.
SMILES,STAT1 activator,KCC2 mod,HSV replic up,STAT1 inh,STAT3 blocker,STAT3 activator,KCC2 secondary,KCC2 bumet counter,KCC2 sec2,HEK293 Tl flux,KCC2 retest ouab,HEK293 Tl flux2
O=C(Cn1cnc2c(nnn2Cc2ccccc2)c1=O)c1ccccc1,102,-4.7*,.,-1,-1,101,0.0059,0.0048,0.024*,?,0.014*,0.011
CCn1nnnc1SCC(=O)Nc1ccc2c(c1)OCO2,105,0.6,i,-8,1,101,.,.,.,.,.,.
CC1CCCCC1NC(=S)NC(=O)c1cccs1 (centres undefined),.,117*,i,.,.,.,0.027*,0.14*,0.032,0.058*,0.064*,0.017*
CCC(CC)C(=O)c1c[nH]c(C(=O)N2CCN(c3ccccc3F)CC2)c1,102,0.34,i,-3,21,87,.,.,.,.,.,.
CCN(CCCNC(=O)CN(C)S(=O)(=O)c1cccc2nsnc12)c1ccccc1,105,.,.,-6,-7,110,0.0059,0.0043,?,0.0074,0.016,0.0097
CS(=O)(=O)N(CCc1ccccc1)CC(=O)N1CCN(Cc2ccccc2)CC1,91,-3.2*,i,10,30,77,0.0063,0.0053,0.033,0.0038,?,0.011

# Screens: PubChem, several laboratories
